Experimental data from ChEMBL document CHEMBL2331489, “Novel cinnoline-based inhibitors of LRRK2 kinase activity” (Bioorg Med Chem Lett, 2013).
pEC50, pIC50: −log10 of the molar value. Active and inactive are the calls of the source. The calls are words filed in the database; no cut-off is given here.

Experiments:
[1] = biological target: T1, Leucine-rich repeat serine/threonine-protein kinase 2 (Homo sapiens, UniProt Q5S007, G2019S); assay: Inhibition of GST-tagged LRRK2 G2019S mutant (970 to 2527 amino acid residues) (unknown origin) assessed as inhibition of biotinylated-LRRKtide phosphorylation by HTRF assay in presence of ATP
[2] = biological target: Leucine-rich repeat serine/threonine-protein kinase 2 (Homo sapiens, UniProt Q5S007); assay: Inhibition of wild type GST-tagged LRRK2 (970 to 2527 amino acid residues) (unknown origin) assessed as inhibition of biotinylated-LRRKtide phosphorylation by HTRF assay in presence of ATP
[3] = biological target: T1, Leucine-rich repeat serine/threonine-protein kinase 2; assay: Inhibition of LRRK2 G2019S mutant (unknown origin) transfected in HEK293 cells assessed as inhibition of S935 phosphorylation; type: cell-based
Brain = assay: Drug uptake in Mdr1(a/b) knock out and P-gp competent FVB mouse brain at 1 mg/kg, iv at 5 mins; type: ADME, organism-based; set-up: dose 1 mg/kg, route intravenous; details: in vivo
Method in brief: (§1)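 FVB mice, both Mdr1a/b (-/-) and P-gp-competent wild-type, were given a single 1 mg/kg IV dose. Brain and plasma concentrations were measured 5 min after dosing. Brain uptake was expressed as the brain-to-plasma concentration ratio (Kp). In vivo P-gp efflux was assessed by comparing the knockout and wild-type strains.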

[4] = biological target: ATP-dependent translocase ABCB1 (Homo sapiens, UniProt P08183); assay: Inhibition of MDR1 (unknown origin) transfected in MDCK cells; type: cell-based
Mus musculus = assay: Inhibition of P-gp in Mdr1(a/b) knock out and P-gp competent FVB mouse at 1 mg/kg, iv; type: functional, organism-based; set-up: dose 1 mg/kg; method in brief: as §1
[5] = Ratio of drug level in brain to plasma in Mdr1(a/b) knock out and P-gp competent FVB mouse at 1 mg/kg, iv at 5 mins; type: ADME, organism-based; set-up: dose 1 mg/kg, route intravenous; details: read-out: BPR; method in brief: as §1
[6] = biological target: Platelet-derived growth factor receptor alpha (Homo sapiens, UniProt P16234); assay: Inhibition of PDGFRalpha (unknown origin) by TR-FRET assay in presence of ATP
[7] = biological target: Macrophage colony-stimulating factor 1 receptor (Homo sapiens, UniProt P07333); assay: Inhibition of CSF1R (unknown origin) by TR-FRET assay in presence of ATP
Sequence of Macrophage colony-stimulating factor 1 receptor (P07333 whole entry): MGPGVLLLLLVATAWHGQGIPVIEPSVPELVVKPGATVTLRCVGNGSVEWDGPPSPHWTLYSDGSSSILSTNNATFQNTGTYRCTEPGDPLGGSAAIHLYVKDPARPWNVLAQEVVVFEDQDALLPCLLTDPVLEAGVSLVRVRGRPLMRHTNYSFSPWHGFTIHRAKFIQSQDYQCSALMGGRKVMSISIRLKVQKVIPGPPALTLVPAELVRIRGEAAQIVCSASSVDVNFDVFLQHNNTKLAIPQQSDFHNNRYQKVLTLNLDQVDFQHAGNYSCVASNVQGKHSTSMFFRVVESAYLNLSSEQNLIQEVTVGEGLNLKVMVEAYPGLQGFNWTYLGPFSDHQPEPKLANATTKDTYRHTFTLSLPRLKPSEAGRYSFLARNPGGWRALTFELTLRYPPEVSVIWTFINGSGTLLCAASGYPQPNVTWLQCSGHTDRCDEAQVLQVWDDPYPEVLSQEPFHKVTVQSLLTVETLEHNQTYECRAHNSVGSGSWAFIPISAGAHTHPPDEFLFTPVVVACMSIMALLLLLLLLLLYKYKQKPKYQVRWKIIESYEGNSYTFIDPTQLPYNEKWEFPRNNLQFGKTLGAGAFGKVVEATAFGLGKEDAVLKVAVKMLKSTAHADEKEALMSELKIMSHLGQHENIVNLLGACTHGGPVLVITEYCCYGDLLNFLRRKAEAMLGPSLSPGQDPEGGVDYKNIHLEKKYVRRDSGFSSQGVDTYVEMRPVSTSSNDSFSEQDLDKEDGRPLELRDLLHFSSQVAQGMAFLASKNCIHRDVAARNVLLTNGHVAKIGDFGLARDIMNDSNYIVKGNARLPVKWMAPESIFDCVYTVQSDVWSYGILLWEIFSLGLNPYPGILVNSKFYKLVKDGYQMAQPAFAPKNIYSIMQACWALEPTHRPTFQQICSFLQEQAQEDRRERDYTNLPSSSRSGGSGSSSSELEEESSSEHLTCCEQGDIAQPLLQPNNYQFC

T1 sequence (Q5S007 whole entry G2019S, the tested form may be a part): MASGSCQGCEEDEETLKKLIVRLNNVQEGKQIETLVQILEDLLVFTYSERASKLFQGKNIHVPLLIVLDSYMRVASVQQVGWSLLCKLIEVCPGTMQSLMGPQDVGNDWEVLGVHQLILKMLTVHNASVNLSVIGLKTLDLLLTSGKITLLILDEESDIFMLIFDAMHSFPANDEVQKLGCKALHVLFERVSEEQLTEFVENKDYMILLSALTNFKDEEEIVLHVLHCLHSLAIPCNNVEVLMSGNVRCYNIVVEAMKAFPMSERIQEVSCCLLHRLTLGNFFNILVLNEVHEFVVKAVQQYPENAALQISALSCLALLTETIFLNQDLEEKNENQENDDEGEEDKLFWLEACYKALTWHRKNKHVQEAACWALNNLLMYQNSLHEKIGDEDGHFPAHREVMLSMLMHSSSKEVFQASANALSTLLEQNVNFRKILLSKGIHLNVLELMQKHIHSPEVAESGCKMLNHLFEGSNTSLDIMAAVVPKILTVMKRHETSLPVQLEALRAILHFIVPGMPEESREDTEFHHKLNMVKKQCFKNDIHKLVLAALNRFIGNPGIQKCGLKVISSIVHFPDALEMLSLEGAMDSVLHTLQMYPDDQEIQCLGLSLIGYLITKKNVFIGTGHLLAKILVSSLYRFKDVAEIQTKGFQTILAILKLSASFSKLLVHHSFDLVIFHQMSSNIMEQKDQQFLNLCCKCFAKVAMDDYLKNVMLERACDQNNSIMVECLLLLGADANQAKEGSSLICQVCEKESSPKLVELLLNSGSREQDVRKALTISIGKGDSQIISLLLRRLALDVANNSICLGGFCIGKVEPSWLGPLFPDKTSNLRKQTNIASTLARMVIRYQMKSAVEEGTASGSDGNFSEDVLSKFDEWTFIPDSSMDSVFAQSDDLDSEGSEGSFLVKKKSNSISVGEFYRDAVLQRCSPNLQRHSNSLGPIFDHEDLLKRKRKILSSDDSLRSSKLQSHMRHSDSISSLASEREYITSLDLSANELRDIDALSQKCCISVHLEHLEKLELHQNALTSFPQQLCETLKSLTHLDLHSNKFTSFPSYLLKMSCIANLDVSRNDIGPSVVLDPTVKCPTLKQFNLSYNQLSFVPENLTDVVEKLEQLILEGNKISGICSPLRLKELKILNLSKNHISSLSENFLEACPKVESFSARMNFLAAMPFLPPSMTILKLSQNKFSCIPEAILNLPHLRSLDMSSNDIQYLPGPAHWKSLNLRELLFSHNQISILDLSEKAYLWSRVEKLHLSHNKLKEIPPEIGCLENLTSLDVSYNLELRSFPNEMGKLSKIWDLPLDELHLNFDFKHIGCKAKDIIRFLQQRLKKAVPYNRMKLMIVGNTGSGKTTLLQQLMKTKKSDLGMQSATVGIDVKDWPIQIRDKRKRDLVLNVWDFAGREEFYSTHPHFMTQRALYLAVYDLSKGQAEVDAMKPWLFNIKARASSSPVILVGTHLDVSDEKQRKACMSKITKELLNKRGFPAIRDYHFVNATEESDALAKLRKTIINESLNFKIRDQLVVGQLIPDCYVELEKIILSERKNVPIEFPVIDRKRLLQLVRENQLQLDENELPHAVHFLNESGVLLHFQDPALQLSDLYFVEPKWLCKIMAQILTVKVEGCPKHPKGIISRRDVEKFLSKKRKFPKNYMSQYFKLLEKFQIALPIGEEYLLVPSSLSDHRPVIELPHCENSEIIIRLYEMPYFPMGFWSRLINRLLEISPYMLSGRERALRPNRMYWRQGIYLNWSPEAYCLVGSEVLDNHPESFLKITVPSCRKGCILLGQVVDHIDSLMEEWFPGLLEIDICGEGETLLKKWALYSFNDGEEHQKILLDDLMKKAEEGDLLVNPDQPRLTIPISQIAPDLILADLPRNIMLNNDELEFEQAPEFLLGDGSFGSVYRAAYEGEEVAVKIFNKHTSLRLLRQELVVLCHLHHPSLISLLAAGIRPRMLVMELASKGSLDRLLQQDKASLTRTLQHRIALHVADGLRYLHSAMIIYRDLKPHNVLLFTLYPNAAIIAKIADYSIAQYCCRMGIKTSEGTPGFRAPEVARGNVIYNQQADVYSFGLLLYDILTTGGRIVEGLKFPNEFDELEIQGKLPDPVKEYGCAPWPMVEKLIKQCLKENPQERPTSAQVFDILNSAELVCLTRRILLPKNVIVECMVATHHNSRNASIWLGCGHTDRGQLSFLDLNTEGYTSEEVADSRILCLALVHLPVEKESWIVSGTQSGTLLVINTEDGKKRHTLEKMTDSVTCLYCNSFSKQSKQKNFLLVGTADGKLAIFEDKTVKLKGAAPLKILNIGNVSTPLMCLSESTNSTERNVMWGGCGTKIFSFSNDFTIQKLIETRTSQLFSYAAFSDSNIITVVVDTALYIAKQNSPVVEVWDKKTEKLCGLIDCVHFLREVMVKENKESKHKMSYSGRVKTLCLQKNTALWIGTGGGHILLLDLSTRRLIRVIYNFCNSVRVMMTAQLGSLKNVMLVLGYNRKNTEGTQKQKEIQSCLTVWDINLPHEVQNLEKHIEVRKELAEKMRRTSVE
Sequence of Leucine-rich repeat serine/threonine-protein kinase 2 (Homo sapiens, UniProt Q5S007) (Q5S007 whole entry, the tested form may be a part): as the sequence (Q5S007 whole entry G2019S, the tested form may be a part) above, with S2019G counted along it
Sequence of Platelet-derived growth factor receptor alpha (P16234 whole entry): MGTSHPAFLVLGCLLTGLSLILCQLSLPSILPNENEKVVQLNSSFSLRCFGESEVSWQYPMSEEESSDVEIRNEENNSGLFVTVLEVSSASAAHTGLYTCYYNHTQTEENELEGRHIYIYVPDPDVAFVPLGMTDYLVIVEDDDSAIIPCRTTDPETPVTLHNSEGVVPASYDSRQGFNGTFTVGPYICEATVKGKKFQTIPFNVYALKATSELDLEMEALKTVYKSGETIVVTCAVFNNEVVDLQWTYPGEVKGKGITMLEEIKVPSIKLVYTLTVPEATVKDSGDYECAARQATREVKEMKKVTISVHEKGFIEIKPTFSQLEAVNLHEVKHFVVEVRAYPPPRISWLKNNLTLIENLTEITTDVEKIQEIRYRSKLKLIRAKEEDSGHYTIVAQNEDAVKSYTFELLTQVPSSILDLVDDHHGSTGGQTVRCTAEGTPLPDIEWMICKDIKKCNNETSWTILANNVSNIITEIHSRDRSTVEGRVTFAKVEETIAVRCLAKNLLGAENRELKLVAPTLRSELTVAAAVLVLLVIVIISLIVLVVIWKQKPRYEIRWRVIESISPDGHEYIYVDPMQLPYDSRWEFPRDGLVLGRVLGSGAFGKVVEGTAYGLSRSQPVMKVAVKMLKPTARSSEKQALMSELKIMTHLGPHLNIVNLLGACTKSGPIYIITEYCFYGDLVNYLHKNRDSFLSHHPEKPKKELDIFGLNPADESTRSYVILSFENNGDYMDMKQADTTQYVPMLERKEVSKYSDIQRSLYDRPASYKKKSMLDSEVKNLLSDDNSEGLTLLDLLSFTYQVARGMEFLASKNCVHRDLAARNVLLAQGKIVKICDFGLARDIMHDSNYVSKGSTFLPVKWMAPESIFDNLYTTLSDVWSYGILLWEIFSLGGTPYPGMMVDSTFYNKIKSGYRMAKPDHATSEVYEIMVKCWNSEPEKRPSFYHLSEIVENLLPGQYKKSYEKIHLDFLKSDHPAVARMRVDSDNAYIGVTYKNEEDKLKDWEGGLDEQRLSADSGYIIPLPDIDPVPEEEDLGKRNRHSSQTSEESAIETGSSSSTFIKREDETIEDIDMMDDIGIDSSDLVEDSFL

| SMILES | pIC50 [1] | pIC50 [2] | other results |
| --- | --- | --- | --- |
| NC(=O)c1nnc2cc(-c3ccncc3)ccc2c1NCCCO | 6.79 | – | – |
| CC(C)Nc1c(C(N)=O)nnc2cc(-c3cnn(C)c3)ccc12 | 7.92 | – | – |
| CS(=O)(=O)c1ccc(-c2ccc3c(NC4CC4)c(C(N)=O)nnc3c2)cc1 | 7.28 | 7.31 | – |
| CC[C@@H](C)Nc1c(C(N)=O)nnc2cc(-c3ccc(S(C)(=O)=O)cc3)ccc12 | 8.40 | 9.00 | pEC50 [3]: 7.14 |
| CC(C)Nc1c(C(N)=O)nnc2ccc(-c3cnn(C)c3)cc12 | 6.37 | – | – |
| NC(=O)c1nnc2cc(-c3ccncc3)ccc2c1NCCO | 6.58 | – | – |
| CC(C)Nc1c(C(N)=O)nnc2cc(-c3cn[nH]c3)ccc12 | 7.74 | 7.92 | – |
| CCNc1c(C(N)=O)nnc2cc(-c3ccc(S(C)(=O)=O)cc3)ccc12 | 7.26 | – | – |
| CNc1c(C(N)=O)nnc2cc(-c3ccc(S(C)(=O)=O)cc3)ccc12 | 7.25 | – | – |
| CC(C)Nc1c(C(N)=O)nnc2cc(N3CCN(C)CC3)ccc12 | 7.23 | – | – |
| CS(=O)(=O)c1ccc(-c2ccc3c(Nc4ccccc4)c(C(N)=O)cnc3c2)cc1 | – | 6.11 | – |
| C[C@@H](Nc1c(C(N)=O)nnc2cc(-c3ccncc3)ccc12)C1CC1 | 8.22 | 8.70 | Drug uptake (Brain): Active; inhibition (INH) [4]: Active; inhibition (Mus musculus): Active; Kp at 5 min [5]: 1.5; pEC50 [3]: 7.21 |
| CS(=O)(=O)c1ccc(-c2ccc3c(NC4CCOCC4)c(C(N)=O)nnc3c2)cc1 | 7.49 | – | – |
| CS(=O)(=O)c1ccc(-c2ccc3c(N)c(C(N)=O)nnc3c2)cc1 | 6.53 | – | – |
| Cc1c(-c2ccncc2)ccc2c(NC(C)C)c(C(N)=O)nnc12 | 5.60 | 5.49 | – |
| CNC(=O)c1nnc2cc(-c3ccc(S(C)(=O)=O)cc3)ccc2c1NC(C)C | 6.38 | – | – |
| CS(=O)(=O)c1ccc(-c2ccc3c(NCC4CC4)c(C(N)=O)nnc3c2)cc1 | 7.57 | – | – |
| CC(C)Nc1c(C(N)=O)nnc2cc(-c3ccc(S(C)(=O)=O)cc3)ccc12 | 7.57 | – | pIC50 [6]: 6.58; pIC50 [7]: 7.92; pEC50 [3]: 6.66 |
| CC(C)Nc1c(C(N)=O)nnc2cc(-c3cnsc3)ccc12 | 7.70 | 7.85 | pEC50 [3]: 6.54 |
| CNC(=O)c1nnc2cc(-c3ccc(S(C)(=O)=O)cc3)ccc2c1N[C@H](C)C1CC1 | 6.61 | – | – |
| CS(=O)(=O)c1ccc(-c2ccc3c(NC4CCOC4)c(C(N)=O)nnc3c2)cc1 (racemic) | 7.28 | – | – |
